# In article PMC2193327 (The Journal of Experimental Medicine, 2001):
# No end group written: not given here.
# Molecular target: HLA-B*3501 (Homo sapiens, UniProt P01889, A329T/A93T/A95T/C349S/D201E/D98Y/E176V/E187L/E204Q/E69T/I218V/K202T/L119I/Q94N/R155S/R180L/S121R/S35A/S48A/T118I/V127L/V306I/V36M/Y140S/Y91F)
# Assay type: binding
# Procedure, shortened: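 Human 721.221 cells expressing HLA-B*3501 were stripped of bound peptides with mild acid (pH 3.2). They were incubated overnight at 4°C with fluorescein-labelled reference peptide LPSC(FL)ADVEF (250 nM fixed) plus competitor peptides (>80% HPLC purity) from 50 to 0.09 μM. After washing, bound labelled peptide was measured by flow cytometry. IC50 (50% inhibition of reference binding) was taken from exponential regression curves.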
row,Compound,IC50
1,APAVVGLSPGEQEY [APAVVGLSPGEQEY],2800 nM
2,LMAVVGLSPGEQEY [LMAVVGLSPGEQEY],6500 nM
3,"FPSDSWCYF [FPSDSWCYF, reference compound]",4100 nM
4,LAAVVGLSPGEQEY [LAAVVGLSPGEQEY],2600 nM
5,LPAVVGLSAGEQEY [LPAVVGLSAGEQEY],1100 nM
6,LAAVVGLSAGEQEY [LAAVVGLSAGEQEY],1700 nM
7,LWAVVGLSPGEQEY [LWAVVGLSPGEQEY],4700 nM
8,LPAVVGASPGEQEY [LPAVVGASPGEQEY],1300 nM
9,LGAVVGLSPGEQEY [LGAVVGLSPGEQEY],17400 nM
10,CC(C)C[C@H](NC(=O)CNC(=O)[C@@H](NC(=O)[C@@H](NC(=O)[C@H](C)NC(=O)[C@@H]1CCCN1C(=O)[C@@H](N)CC(C)C)C(C)C)C(C)C)C(=O)N[C@@H](CO)C(=O)N1CCC[C@H]1C(=O)NCC(=O)N[C@@H](CCC(=O)O)C(=O)N[C@@H](CCC(N)=O)C(=O)N[C@@H](CCC(=O)O)C(=O)N[C@@H](Cc1ccc(O)cc1)C(=O)O [LPAVVGLSPGEQEY],3100 nM
